22 compounds from ChEMBL document CHEMBL2413043, “5-Nitro-2-furfuriliden derivatives as potential anti-Trypanosoma cruzi agents: design, synthesis, bioactivity evaluation, cytotoxicity and exploratory data analysis” (Bioorg Med Chem, 2013) can be followed below.

Where only a bound is given, the exact number is not on record here.

Series [1] concerns Trypanosoma cruzi. In words: Antitrypanosomal activity against epimastigotes of Trypanosoma cruzi Y assessed as parasite growth inhibition after 5 days by spectrophotometric analysis. The class given is functional, organism-based. Particulars: for IC50: Trypanosoma cruzi, Y, 120 h. In short, it runs like this: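 Stationary-phase epimastigotes (10-day culture, 28 °C) diluted in LIT medium with 10% fetal calf serum to 2.0 x 10^6 parasites/mL. Compounds dissolved in DMSO (final ≤1.0%), 0.25–180.0 µM, incubated 28 °C for 5 days. Growth read at A580 versus day 0 and untreated controls as percent growth inhibition. Triplicates; IC50 by sigmoid dose–response fit, at least five concentrations.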

Series [2] is described as follows: Cytotoxicity against human FN1 fibroblasts after 24 hrs by MTT assay. An outline of the steps: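 Human FN1 fibroblasts kept in RPMI 1640 with 10% FBS at 37 °C, 5% CO2. Plated in triplicate at 1 x 10^4 cells/well, incubated overnight, then treated 24 h with 12.5–200 µM. MTT at 5 mg/mL for 2 h, formazan dissolved in 0.1 N HCl in isopropanol, absorbance at 540 nm, IC50 determined.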

The subject of series [3] is Trypanosoma cruzi. In words: Ratio of nifurtimox IC50 to compound IC50 for epimastigotes of Trypanosoma cruzi Y. Format: functional.
A short description of series [4]: Selectivity index, ratio of IC50 for mouse J774 cells to IC50 for epimastigotes of Trypanosoma cruzi Y. Format: toxicity, cell-based. As to conditions: read-out: Ratio IC50. In short, it runs like this: (§1)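 Selectivity index taken as IC50 in the mammalian cell line (J774 or FN1) divided by IC50 against Y-strain epimastigotes.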
The test system of series [5] is J774. The experiment in a line: Cytotoxicity against mouse J774 cells after 48 hrs by MTT assay. As to conditions: J774, 48 h. The class given is cell-based. An outline of the steps:
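J774 murine macrophages in RPMI 1640 with 10% FBS, 37 °C, 5% CO2. Seeded at 1.0 x 10^4 cells/well in RPMI 1640 with 5% heat-inactivated fetal calf serum, attached 24 h. Exposed 48 h to 0.8–400.0 µM. MTT at 0.4 mg/mL final for 3 h at 37 °C, formazan in DMSO, A595. IC50 is the mean of six experiments, sigmoid fit, at least five concentrations.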
(In general: Tetrazolium dyes change colour on reduction, which living cells bring about.)

The nature of series [6]: Selectivity index, ratio of IC50 for human FN1 fibroblasts to IC50 for epimastigotes of Trypanosoma cruzi Y. In short, it runs like this:
as §1

As a reminder, the IC50 is the midpoint of a concentration-inhibition curve. `CC(=O)N1N=C(c2ccc(Br)cc2)OC1c1ccc([N+](=O)[O-])o1` (centres undefined): in series [1], the “log(1/C)” value was determined as 5.01 and the IC50 was determined as 9.59 µM.
In the case of `CC(=O)N1N=C(c2ccc(I)cc2)OC1c1ccc([N+](=O)[O-])o1` (centres undefined), in series [1], the “log(1/C)” value is on record as 4.93 and the IC50 was 11.5 µM.
For the compound `N#Cc1ccc(C(=O)N/N=C/c2ccc([N+](=O)[O-])o2)cc1`, in series [1], the “log(1/C)” value came out at 4.9 and the IC50 is 12.5 µM.
Regarding `CCCCc1ccc(C(=O)N/N=C/c2ccc([N+](=O)[O-])o2)cc1`, in series [1], the “log(1/C)” value is reported as 5.98. For the same compound, the IC50 in series [1] was found to be 1.05 µM; in series [2] it was 98 µM; in series [5] it was 28.1 µM. Besides, the “Ratio IC50” value in series [3] is listed as 3; in series [6], 93.33. Also, the selectivity ratio in series [4] was 26.7.
Take `O=C(N/N=C/c1ccc([N+](=O)[O-])o1)c1ccc(Br)cc1`: in series [1], the “log(1/C)” value was 5.42 and the IC50 was 3.74 µM.
The corresponding values for `O=C(N/N=C/c1ccc([N+](=O)[O-])o1)c1ccc(I)cc1` are 5.49 and 3.21 µM.
Taken in the same sequence, the figures for `CC(=O)N1N=C(c2ccccc2)OC1c1ccc([N+](=O)[O-])o1` (centres undefined) were 4.99 and 10.2 µM.
Taken in the same sequence, the figures for `CC(=O)N1N=C(c2ccc(C)cc2)OC1c1ccc([N+](=O)[O-])o1` (centres undefined) were 5.01 and 9.84 µM.
For the compound `CC(=O)N1N=C(c2ccc(C#N)cc2)OC1c1ccc([N+](=O)[O-])o1` (centres undefined), in series [1], the “log(1/C)” value is given as 4.87 and the IC50 was determined as 13.4 µM.
Taken in the same sequence, the figures for `COc1ccc(C2=NN(C(C)=O)C(c3ccc([N+](=O)[O-])o3)O2)cc1` (centres undefined) were 5.03 and 9.26 µM.
Turning to `CC(=O)N1N=C(c2ccc(Cl)cc2)OC1c1ccc([N+](=O)[O-])o1` (centres undefined), in series [1], the “log(1/C)” value is on record as 4.94. Further, the IC50 in series [1] is 11.5 µM; in series [2], > 200 µM; in series [5] it was > 400 µM. For the same compound, the selectivity ratio in series [4] is > 34. Further, in series [6], the “Ratio IC50” value is >17.
Take `CC(=O)N1N=C(c2ccc([N+](=O)[O-])cc2)OC1c1ccc([N+](=O)[O-])o1` (centres undefined): the “log(1/C)” value in series [1] amounted to 4.85. Also, the concentration for half-maximal inhibition (IC50) in series [1] is 13.9 µM; in series [2] it was > 200 µM; in series [5], 114 µM. Further, the selectivity ratio in series [4] was found to be 8.21. The “Ratio IC50” value in series [6] was >14.
As to `CCCCc1ccc(C2=NN(C(C)=O)C(c3ccc([N+](=O)[O-])o3)O2)cc1` (centres undefined), in series [1], the “log(1/C)” value is 5.08. The IC50 in series [1] was 8.27 µM; in series [2] it was 186 µM; in series [5], > 400 µM. In series [4], the selectivity ratio was > 48. The “Ratio IC50” value in series [6] amounted to 22.49.
Consider `CC(=O)N1N=C(c2ccc(C(F)(F)F)cc2)OC1c1ccc([N+](=O)[O-])o1` (centres undefined), for which, in series [1], the “log(1/C)” value stood at 4.95 and the IC50 was found to be 11.1 µM.
As to `O=C(N/N=C/c1ccc([N+](=O)[O-])o1)c1ccccc1`, in series [1], the “log(1/C)” value was 5.35 and the IC50 is 4.44 µM.
`O=C(N/N=C/c1ccc([N+](=O)[O-])o1)c1ccc(Cl)cc1`: the “log(1/C)” value in series [1] was 5.39. Further, the values for the IC50 in series [1], in series [2] and in series [5] were 4.03 µM, > 200 µM and 57.1 µM, respectively. For the same compound, the selectivity ratio in series [4] is 14.2. Besides, in series [6], the “Ratio IC50” value was >49.63.
Consider `COc1ccc(C(=O)N/N=C/c2ccc([N+](=O)[O-])o2)cc1`, for which, in series [1], the “log(1/C)” value came out at 5.4 and the IC50 was determined as 3.94 µM.
As for `O=C(N/N=C/c1ccc([N+](=O)[O-])o1)c1ccc([N+](=O)[O-])cc1`, the “log(1/C)” value in series [1] turned out to be 5.02. Besides, the IC50 in series [1] was found to be 9.45 µM; in series [2], 178 µM; in series [5], 79.1 µM. Moreover, the selectivity ratio in series [4] was found to be 8.37. Further, in series [6], the “Ratio IC50” value was 18.83.
Consider `Cc1ccc(C(=O)N/N=C/c2ccc([N+](=O)[O-])o2)cc1`, for which, in series [1], the “log(1/C)” value was determined as 5.43 and the IC50 worked out at 3.71 µM.
On to `O=C(N/N=C/c1ccc([N+](=O)[O-])o1)c1ccc(C(F)(F)F)cc1`, for which, in series [1], the “log(1/C)” value amounted to 5.35 and the IC50 is 4.42 µM.
As for `O=C(Cn1ccnc1[N+](=O)[O-])NCc1ccccc1` [BENZNIDAZOLE], the results for the IC50 in series [1], in series [2] and in series [5] were 22.7 µM, > 200 µM and > 400 µM, respectively. Moreover, the selectivity ratio in series [4] is > 18. Further, the “Ratio IC50” value in series [6] is given as >9.
With `CC1CS(=O)(=O)CCN1/N=C/c1ccc([N+](=O)[O-])o1` (centres undefined) [NIFURTIMOX], the IC50 was > 200 µM in series [2] and 280 µM in series [5]. In addition, in series [4], the selectivity ratio worked out at 74.2. In series [6], the “Ratio IC50” value is listed as >53.
